High-throughput results: PubChem BioAssay, several laboratories
Arbovirus anti: arbovirus infection inhibition. arbovirus infection cell-based antiviral screen. inhibition, % at 10 µM. 200,000 tested, 0.37% active; in the data active means inhibition above about 30%
Wee1 stabilizer: human Wee1 degradation inhibition, primary screen; HeLa Luc-Wee1K328M stability, luciferase luminescence; 100% = proteasome inhibitor MG132 effect; reporter increase, % at 5 µM; 220,000 tested, 1.2% active; AID 1321;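 active means activation above the mean of all tested compounds plus 3 SD, set per screening run, cut at about 8.8% in these data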;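 further: cells exposed to compound for 20 h before luminescence read; 0% = DMSO alone and 100% = MG132 at 30 µM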
Target sequence (P30291 whole entry K328M): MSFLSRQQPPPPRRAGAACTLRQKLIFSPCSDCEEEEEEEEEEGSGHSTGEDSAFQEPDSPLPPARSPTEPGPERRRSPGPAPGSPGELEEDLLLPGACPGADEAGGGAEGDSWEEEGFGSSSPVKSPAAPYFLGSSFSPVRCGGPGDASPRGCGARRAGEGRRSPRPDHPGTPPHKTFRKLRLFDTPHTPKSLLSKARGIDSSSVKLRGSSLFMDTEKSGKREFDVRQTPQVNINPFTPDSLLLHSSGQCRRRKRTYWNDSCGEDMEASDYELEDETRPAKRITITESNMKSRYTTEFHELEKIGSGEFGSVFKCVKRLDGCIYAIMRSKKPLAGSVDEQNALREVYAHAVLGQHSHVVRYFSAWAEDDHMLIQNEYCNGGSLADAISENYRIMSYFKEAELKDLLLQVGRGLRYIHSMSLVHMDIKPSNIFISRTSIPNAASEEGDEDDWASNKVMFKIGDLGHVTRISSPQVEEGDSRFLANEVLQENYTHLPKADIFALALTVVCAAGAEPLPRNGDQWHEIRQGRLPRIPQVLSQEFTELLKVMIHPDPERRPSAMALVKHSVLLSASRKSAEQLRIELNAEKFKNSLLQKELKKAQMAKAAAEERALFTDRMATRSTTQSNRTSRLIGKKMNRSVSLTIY
PKD1 inh: PKD1 (human) kinase inhibition; Q15139; PKD1 kinase fluorescence polarization assay; inhibition, % (concentration not given with the values); 200,000 tested, 0.056% active; AID 797
CHOP inh: CHOP inhibition in unfolded protein response; CHO-K1 CHOP-promoter luciferase, tunicamycin-induced, 15-18 h; inhibition, % at 10 µM; 220,000 tested, 3.8% active; AID 2732;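 active means compounds that reduced the stress-induced luciferase reporter signal by more than about 70% of percent inhibition, limit read from the data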;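 further: 0% = tunicamycin plus vehicle and 100% = wells without tunicamycin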
Rad51 HR inh: blocks human Rad51 in homologous recombination; Q06609; hRad51 DNA strand exchange, fluorescence dequenching; inhibition, % at 10 µM; 200,000 tested, 0.085% active; AID 1385;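 active means inhibition above 40% at the single screening dose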;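 further: 0% = DMSO control wells and 100% = blanks with heterologous ssDNA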
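material = hRad51 filaments on single-stranded DNA | timing = filaments 15 min 37 °C, then compound 30 min | signal = FRET fluorescence dequenching, excitation 485 nm, emission 520 nm | benchmarks = control wells and blank wells on each plate | evaluation = percent inhibition relative to plate controls and blanks | compound = 10 µM final, single point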
Lmaj promast: Leishmania major promastigote growth inhibition | Leishmania major promastigotes, resazurin fluorescence viability | inhibition, % at 10 µM | 200,000 tested, 9% active;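 further: promastigotes grown with compound for 44 hours at 28 °C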
The depositor's hits bear a star; . = no result given. Only some compounds are listed: those with a hit (about 12% of all), similar ones and a draw of the others. Unless noted, no stated cut-off is given here; in the data, active means inhibition above about 50%; inactive means the rest.

SMILES	Arbovirus anti	Wee1 stabilizer	PKD1 inh	CHOP inh	Rad51 HR inh	Lmaj promast
OCCNCCOCCOc1ccccc1-c1ccccc1	1.3	0.6	0.0	21.8	0.9	61.6*
O=C(NCc1ccccc1)C1=C[C@@H](c2coc3ccccc3c2=O)C[C@@H](OCCCCO)O1	0.5	0.1	-4.0	1.6	-1.6	3.7
COC(=O)C(C)(C)ONC(=O)Nc1ccccc1Br	-6.2	1.0	-2.9	16.3	.	69.0*
CCN(CC)c1nc(C#N)nc(N(CC)CC)n1	1.5	-3.6	3.2	78.8*	.	18.9
NS(=O)(=O)c1ccc(N=Nc2c(=O)[nH]n3c(=O)c4c([nH]c23)CCCC4)cc1	-4.8	3.9	-0.8	-3.3	6.5	5.2
O=C(/C=C/c1c[nH]c2ccccc12)c1cccc2ccccc12	-20.9	-0.7	-4.7	87.0*	-7.8	7.9
O=S(=O)(c1ccc(Cl)s1)N1CCc2ccccc2C1	-3.6	-1.4	5.0	47.1	-4.0	-1.1
CC(C)Cn1c(N2CCN(CC(=O)Nc3ccc(Cl)cc3)CC2)nc2ccccc21	-8.9	-1.4	4.1	65.9	32.3	85.8*
CCOC(=O)c1cc2c(ccn2C)n1CC(=O)N(Cc1ccccc1)c1ccc(F)cc1	-25.5	-3.1	8.2	70.4*	2.1	97.8*
O=C(Nc1ccc(Br)cc1)c1ccc(N2C(=O)C3CC=C(Cl)CC3C2=O)cc1 (configuration not stated)	-16.1	-0.5	2.9	77.0*	.	-5.1
CN(C)CCN(C(=O)CCc1ccccc1)c1nc2c(F)cc(F)cc2s1	7.9	-0.8	-2.8	71.1*	4.3	3.3
Cc1ccccc1CN1C(=O)[C@H]2Cc3c([nH]c4ccccc34)C(C)(C)N2C1=O	.	.	.	.	-2.2	.
COCCn1nnnc1CN(CCc1ccc(OC)c(OC)c1)Cc1cc2ccc(C)cc2[nH]c1=O	-1.3	-2.5	0.5	-4.0	-2.3	97.3*
O=C(CSc1ncc(C(F)(F)F)cc1Cl)N1CCN(S(=O)(=O)c2ccc(Cl)cc2)CC1	-11.8	0.3	-7.6	12.4	.	90.4*
COc1cc(/C=C(\C#N)c2ccccn2)ccc1OCC(=O)Nc1c(Cl)cccc1Cl	-5.7	-3.5	-1.0	3.9	9.0	3.5
Cc1cc(C)nc(NC(=O)c2ccc3c(c2)OCO3)c1	-7.4	-0.6	7.7	8.0	8.8	6.8
O=C1CC(NNC(=O)c2cccc(F)c2)C(=O)N1 (configuration not stated)	.	0.5	.	15.9	0.7	.
CC(CCc1ccccc1)NC(=O)CSc1nc(N)cc(N)n1 (configuration not stated)	2.2	-0.7	0.4	-8.9	5.2	-4.2
O=C(COC(=O)COc1ccc2ccccc2c1)NCC(F)(F)F	1.7	-1.6	-6.9	11.8	-25.8	-4.3
Cc1cc(/N=C/C=C2\N(C)c3ccccc3C2(C)C)n(CCC#N)n1	-0.8	-1.5	-4.1	53.7	0.6	100.5*
O=C(Nc1ccc(Cl)c([N+](=O)[O-])c1)ONC1=NCCCCC1	10.1	-0.3	2.6	-4.0	11.6	5.2
Nc1nc(=S)c2ncn(C3CCCC3)c2[nH]1	.	1.1	.	20.3	18.9	.
CCc1ccc(C2=NN(S(C)(=O)=O)C(c3cccs3)C2)cc1 (configuration not stated)	9.7	3.7	-8.3	14.3	-15.7	67.3*
O=c1c2ccccc2c(C=Nc2ccc(S(=O)(=O)N3CCCCC3)cc2)c(O)n1-c1ccc(Cl)cn1	-1.8	0.6	9.7	36.6	-8.6	2.1
Cc1ccc(C)[n+](CC(=O)c2ccc(-c3ccccc3)cc2)c1	0.3	-2.2	8.5	11.8	6.0	70.0*
SMILES	Arbovirus anti	Wee1 stabilizer	PKD1 inh	CHOP inh	Rad51 HR inh	Lmaj promast
COc1ccc(N2CCN(C(=O)c3c(C)nn(-c4ccccc4)c3C)CC2)cc1	3.4	-2.8	0.0	23.4	1.8	50.2*
COc1ccc(NCC(=O)Nc2ccc(Cl)cc2C)c(OC)c1	-12.2	-1.1	-3.4	22.8	5.8	99.0*
COc1ccc(S(=O)(=O)N2CCOCC2)cc1NC(=O)CSc1nnc2ccccn12	3.8	2.3	-2.3	-25.6	-4.3	4.5
CCOc1cc(C(C#N)N2CCCCC2)ccc1OC (configuration not stated)	5.9	2.5	-5.2	-9.7	7.5	-6.9
CN1CCC(N(C)CC(=O)Nc2cccc(Oc3ccccc3)c2)CC1	-14.4	-1.1	-3.0	1.6	0.8	96.2*
Cc1ccc2cc3c(nc2c1)OCC3	.	-1.7	.	-9.0	-3.0	.
CCCC12CN3CCN(CC(C3)/C1=N\NC(=O)Nc1ccccc1)C2	7.9	10.0*	2.1	9.1	.	38.4
Cc1ccccc1-c1nnc(NC(=O)c2cc3ccccc3oc2=O)s1	-3.9	0.2	-14.0	-6.3	2.8	-2.5
CN1/C(=C\C=O)C(C)(C)c2ccccc21	17.8	-3.1	5.8	12.0	-8.2	10.7
O=C(NCCNS(=O)(=O)c1ccccc1Cl)c1cc(OCC(F)(F)F)ccc1OCC(F)(F)F	0.7	-1.1	2.2	-3.1	-9.9	0.1
CCOC(=O)c1sc(NC(=S)NC(=O)c2ccccc2Cl)c(C(=O)OCC)c1C	3.1	-1.3	4.3	-1.1	-3.0	3.7
Cc1ccc(OCCCN2CCCC2)c(C)c1	3.0	-0.9	-9.7	16.8	-2.0	97.1*
CCc1cccc(N(C(=O)c2csnn2)C(C(=O)NC(C)(C)C)c2ccncc2)c1 (configuration not stated)	9.4	-1.7	12.2	-2.5	-5.3	-5.3
O=c1cnn(-c2ccccc2)c(-c2ccccc2)c1	-3.1	-1.4	-9.6	-17.6	0.2	82.0*
CCOC(=O)Cn1nc(C)c(NC(=O)c2ccc(Cl)c([N+](=O)[O-])c2)c1C	4.9	0.0	-5.7	3.8	3.7	12.5
CCOCCCNC(=O)C1CCCCN1S(=O)(=O)c1ccc(F)cc1 (configuration not stated)	3.4	2.9	-5.0	-4.8	-1.4	-0.4
CC1CCN(S(=O)(=O)c2ccc(NC(=O)CN3CCN(C)CC3)cc2)CC1	3.6	-1.3	-3.4	0.6	-10.2	24.1
O=C(NCCc1ccccc1)c1ccc(Cl)c([N+](=O)[O-])c1	0.8	9.4*	11.9	-28.2	6.1	0.6
O=C(c1cccc(NS(=O)(=O)c2ccc(F)c(F)c2)c1)N1CCN(Cc2ccccc2)CC1	3.4	4.4	7.5	33.9	-9.2	58.9*
O=C1CN(C(=O)c2ccc(Br)o2)C(c2ccccc2)c2cc(F)ccc2N1 (configuration not stated)	-0.7	1.5	-11.1	25.0	1.5	92.4*
CC(C(=O)Nc1ccccc1)N(C)CCOc1ccc(Br)cc1 (configuration not stated)	14.9	-0.9	0.2	83.6*	12.2	4.6
O=C(Nc1ccccc1O)c1csc2c1CCCC2	10.7	9.4*	-1.6	7.6	2.9	13.6
